Calls of active or inactive are those of the source. The calls are words filed in the database; no cut-off is given here.
Assays:
[1] = Uncoupling of electron transport protein complex in alkyl pyridine carbonyldithiocarbazates-stimulated rat liver mitochondria assessed as concentration required to 100% uncoupling
Procedure, shortened: (§1)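 Rat liver mitochondria were isolated by the Hogeboom method, with protein measured by Biuret. Protein varied by footnote, 1.33–2.12 mg/3.3 mL. Mitochondria in state 4 were kept in pH 7.2 medium (200 mM sucrose, 10 mM phosphate, 2 mM MgCl₂, 1 mM EDTA, 10 mM succinate, 1 μg rotenone). They were titrated with compound in Me₂SO, and O₂ uptake was read by Galvani electrode. The minimum concentration giving maximal respiration release was taken; values are means of ≥3 runs.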

Rattus norvegicus [2] = species: Rattus norvegicus; assay: Respiration rate of electron transport protein complex in rat liver mitochondria […] assessed as oxygen consumption at 1 uM in presence of glutamate and malate
Procedure, shortened: (§2)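 Oxygen uptake by rat liver mitochondria (3.0 mg protein) was measured with a Clark-type electrode at 25 °C. Medium at pH 7.4 held 200 mM sucrose, 10 mM potassium phosphate, 2 mM MgCl₂ and 1 mM EDTA. Substrate was 10 mM glutamate plus 10 mM malate.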

Rattus norvegicus [3] = species: Rattus norvegicus; assay: Respiration rate of electron transport protein complex in rat liver mitochondria […] assessed as oxygen consumption at 2 uM in presence of glutamate and malate; procedure, shortened: as §2
Rattus norvegicus [4] = species: Rattus norvegicus; assay: Respiration rate of electron transport protein complex in rat liver mitochondria […] assessed as oxygen consumption at 1 uM in presence of succinate
Procedure, shortened: (§3)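 State 4 respiration of rat liver mitochondria (3.0 mg protein, 25 °C) was followed with a Clark-type electrode. Medium was pH 7.4 with 200 mM sucrose, 10 mM potassium phosphate, 2 mM MgCl₂ and 1 mM EDTA. Substrate was 10 mM succinate with 1 μg rotenone.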

Rattus norvegicus [5] = species: Rattus norvegicus; assay: Respiration rate of electron transport protein complex in rat liver mitochondria […] assessed as oxygen consumption at 1 uM in presence of ascorbate and TMPD
Procedure, shortened: (§4)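 Rat liver mitochondria at 3.0 mg protein in pH 7.4 medium (200 mM sucrose, 10 mM potassium phosphate, 2 mM MgCl₂, 1 mM EDTA), 25 °C. Substrate was 10 mM ascorbate plus 200 μM TMPD, with 2 μg rotenone. State 4 respiration was read as oxygen uptake on a Clark-type electrode.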

Rattus norvegicus [6] = species: Rattus norvegicus; assay: Respiration rate of electron transport protein complex in rat liver mitochondria […] assessed as oxygen consumption at 2 uM in presence of ascorbate and TMPD; procedure, shortened: as §4
Rattus norvegicus [7] = species: Rattus norvegicus; assay: Respiration rate of electron transport protein complex in rat liver mitochondria […] assessed as oxygen consumption at 5 uM in presence of ascorbate and TMPD; procedure, shortened: as §4
[8] = Uncoupling of electron transport protein complex in alkyl pyridine carbonyldithiocarbazates-stimulated rat liver mitochondria up to 100 uM; procedure, shortened: as §1
Rattus norvegicus [9] = species: Rattus norvegicus; assay: Respiration rate of electron transport protein complex in rat liver mitochondria […] assessed as oxygen consumption at 5 uM in presence of glutamate and malate; procedure, shortened: as §2
Rattus norvegicus [10] = species: Rattus norvegicus; assay: Respiration rate of electron transport protein complex in rat liver mitochondria […] assessed as oxygen consumption at 2 uM in presence of succinate; procedure, shortened: as §3
Rattus norvegicus [11] = species: Rattus norvegicus; assay: Respiration rate of electron transport protein complex in rat liver mitochondria […] assessed as oxygen consumption at 6 uM in presence of ascorbate and TMPD; procedure, shortened: as §4
[12] = Uncoupling of electron transport protein complex in alkyl pyridine carbonyldithiocarbazates-stimulated rat liver mitochondria up to 500 uM; procedure, shortened: as §1

Row | Activity [1] [µM] | Compound | also measured
1 | 370 | CCCSC(=S)NNC(=O)c1cccnc1 | –
2 | 109 | CCCSC(=S)NNC(=O)c1ccncc1 | –
3 | 1.3 | CCCCCCCCSC(=S)NNC(=O)c1cccnc1 | –
4 | 105 | CCCCCSC(=S)NNC(=O)c1cccnc1 | –
5 | 2160 | CSC(=S)NNC(=O)c1cccnc1 | –
6 | 62.5 | CCCCSC(=S)NNC(=O)c1ccncc1 | –
7 | 1000 | CCSC(=S)NNC(=O)c1cccnc1 | –
8 | 1.1 | CCCCCCCCCSC(=S)NNC(=O)c1cccnc1 | Activity (Rattus norvegicus [2]): 125 min⁻¹; Activity (Rattus norvegicus [3]): 178 min⁻¹; Activity (Rattus norvegicus [9]): 263 min⁻¹; Activity (Rattus norvegicus [4]): 250 min⁻¹; Activity (Rattus norvegicus [10]): 300 min⁻¹; Activity (Rattus norvegicus [5]): 208 min⁻¹; Activity (Rattus norvegicus [6]): 227 min⁻¹; Activity (Rattus norvegicus [7]): 236 min⁻¹
9 | 14 | CCCCCCCSC(=S)NNC(=O)c1cccnc1 | –
10 | 17.5 | CCCCCSC(=S)NNC(=O)c1ccncc1 | –
11 | 360 | CCCCSC(=S)NNC(=O)c1cccnc1 | –
12 | 1200 | CCSC(=S)NNC(=O)c1ccncc1 | –
13 | 290 | CCCSC(=S)NNC(=O)c1ccccn1 | –
14 | 89 | CCCCCCSC(=S)NNC(=O)c1cccnc1 | –
15 | 1.95 | CCCCCCCSC(=S)NNC(=O)c1ccncc1 | –
16 | 240 | CCCCSC(=S)NNC(=O)c1ccccn1 | –
17 | 6.58 | CCCCCCSC(=S)NNC(=O)c1ccncc1 | –
18 | 90 | CCCCCSC(=S)NNC(=O)c1ccccn1 | –

Further lines, the compound ahead of its results:

Row | Compound | Activity [1] [µM] | also measured
19 | CCCCCCCCSC(=S)NNC(=O)c1ccncc1 | 0.84 | –
20 | CCCCCCCCCSC(=S)NNC(=O)c1ccncc1 | 0.86 | Activity (Rattus norvegicus [2]): 178 min⁻¹; Activity (Rattus norvegicus [3]): 278 min⁻¹; Activity (Rattus norvegicus [4]): 361 min⁻¹; Activity (Rattus norvegicus [5]): 214 min⁻¹; Activity (Rattus norvegicus [6]): 222 min⁻¹; Activity (Rattus norvegicus [7]): 250 min⁻¹
21 | CCCCCCCSC(=S)N(C)NC(=O)c1ccccn1 | – | Activity [8]: inactive
22 | CCCCCCCCCSC(=S)N(C)NC(=O)c1ccccn1 | – | Activity [8]: inactive
23 | CSC(=S)NNC(=O)c1ccncc1 | 1900 | –
24 | CCCCCCSC(=S)NN | 350 | –
25 | CCCCCCCCCS/C(S)=N/NC(=O)c1ccccn1 | 2.9 | Activity (Rattus norvegicus [2]): 89 min⁻¹; Activity (Rattus norvegicus [3]): 111 min⁻¹; Activity (Rattus norvegicus [9]): 180 min⁻¹; Activity (Rattus norvegicus [4]): 167 min⁻¹; Activity (Rattus norvegicus [10]): 250 min⁻¹; Activity (Rattus norvegicus [5]): 220 min⁻¹; Activity (Rattus norvegicus [11]): 248 min⁻¹
26 | CCSC(=S)NNC(=O)c1ccccn1 | 1280 | –
27 | CSC(=S)NNC(=O)c1ccccn1 | 1870 | –
28 | CCCCCCCCSC(=S)N(C)NC(=O)c1ccccn1 | – | Activity [8]: inactive
29 | CCCCCCSC(=S)NNC(=O)c1ccccn1 | 50 | –
30 | CCCCCSC(=S)N(C)NC(=O)c1ccccn1 | – | Activity [12]: inactive
31 | CCCCCCCSC(=S)NNC(=O)c1ccccn1 | 4.7 | –
32 | CCCCCCSC(=S)N(C)NC(=O)c1ccccn1 | – | Activity [8]: inactive
33 | CCCCCCCCSC(=S)NNC(=O)c1ccccn1 | 3.7 | –
34 | CCCCCSC(=S)NN | 900 | –
35 | CCCCCCCSC(=S)NN | 140 | –

Reference: ChEMBL document CHEMBL3272048, “Syntheses and uncoupling activities of alkyl dithiocarbazates and alkyl pyridinecarbonyldithiocarbazates” (J Med Chem, 1978)
